What was measured:
Assay type in all cases: functional, cell-based
[1] = Cytotoxicity against human HCT116 cells assessed as growth inhibition after 72 hrs by MTT assay; details: HCT-116, 72 h
Method in brief: (§1)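 MTT cytotoxicity assay on three human cancer cell lines: HCT-116 (colon carcinoma), HGC-27 (gastric carcinoma) and JEKO-1 (mantle cell lymphoma).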

[2] = Cytotoxicity against human HGC27 cells assessed as growth inhibition after 72 hrs by MTT assay; details: HGC-27, 72 h; method in brief: as §1
[3] = Cytotoxicity against human JeKo1 cells assessed as growth inhibition after 72 hrs by MTT assay; details: JeKo-1, 72 h; method in brief: as §1

SMILES	IC50 [1]	IC50 [2]	IC50 [3]
CCOC(=O)[C@]1(C)CCC[C@@]2(C)[C@@H]3CC[C@@]4(C)C[C@]3(CC[C@@H]21)[C@H](CO)[C@H]4NC(=S)Nc1ccc(F)cc1	4.76 µM	4.92 µM	23.7 µM
C=C[C@]12CC[C@H]3[C@@](C)(CCC[C@@]3(C)C(=O)OCC)[C@@H]1CC[C@](C)(CN=C=S)C2	4.14 µM	11.5 µM	5.43 µM
C=C[C@]12CC[C@H]3[C@@](C)(CCC[C@@]3(C)C(=O)OCC)[C@@H]1CC[C@](C)(CNC(=S)Nc1ccccc1)C2	3.47 µM	6.69 µM	2.77 µM
CCOC(=O)[C@]1(C)CCC[C@@]2(C)[C@@H]3CC[C@@]4(C)C[C@]3(CC[C@@H]21)[C@H](CO)[C@H]4NC(=S)Nc1cccc(C)c1	4.63 µM	4.36 µM	20.8 µM
CCOC(=O)[C@]1(C)CCC[C@@]2(C)[C@@H]3CC[C@@]4(C)C[C@]3(CC[C@@H]21)[C@H](CO)[C@H]4NC(=S)Nc1ccccc1[N+](=O)[O-]	11.7 µM	22.8 µM	26.9 µM
CCOC(=O)[C@]1(C)CCC[C@@]2(C)[C@@H]3CC[C@@]4(C)C[C@]3(CC[C@@H]21)[C@H](CO)[C@H]4NC(=S)Nc1cccc(Br)c1	4.17 µM	9.15 µM	27.3 µM
CCOC(=O)[C@]1(C)CCC[C@@]2(C)[C@@H]3CC[C@@]4(C)C[C@]3(CC[C@@H]21)[C@H](CO)[C@@H]4N	4.9 µM	7.25 µM	2.47 µM
CCOC(=O)[C@]1(C)CCC[C@@]2(C)[C@@H]3CC[C@@]4(C)C[C@]3(CC[C@@H]21)[C@H](CO)[C@H]4NC(C)=O	15.2 µM	18 µM	62 µM
CCOC(=O)[C@]1(C)CCC[C@@]2(C)[C@@H]3CC[C@@]4(C)C[C@]3(CC[C@@H]21)C[C@H]4N=C=S	6.96 µM	11.6 µM	38.3 µM
CCOC(=O)[C@]1(C)CCC[C@@]2(C)[C@@H]3CC[C@@]4(C)C[C@]3(CC[C@@H]21)[C@H](CO)[C@H]4NC(=S)Nc1ccc(OC)cc1	4.57 µM	7.72 µM	40.3 µM
CCOC(=O)[C@]1(C)CCC[C@@]2(C)[C@@H]3CC[C@@]4(C)C[C@]3(CC[C@@H]21)[C@H](CO)[C@H]4NC(=S)Nc1cccc(Cl)c1	2.75 µM	5.46 µM	20.5 µM
CCOC(=O)[C@]1(C)CCC[C@@]2(C)[C@@H]3CC[C@@]4(C)C[C@]3(CC[C@@H]21)C[C@H]4NC(=S)Nc1ccccc1	8.66 µM	13.8 µM	21.5 µM
CCOC(=O)[C@]1(C)CCC[C@@]2(C)[C@@H]3CC[C@@]4(C)C[C@]3(CC[C@@H]21)[C@H](CO)[C@H]4NC(=S)Nc1ccc(C)cc1	5.62 µM	5.53 µM	30.2 µM
CCOC(=O)[C@]1(C)CCC[C@@]2(C)[C@@H]3CC[C@@]4(C)C[C@]3(CC[C@@H]21)C[C@H]4NC(=S)NC1CCCCC1	82.6 µM	92.2 µM	94.8 µM
CCOC(=O)[C@]1(C)CCC[C@@]2(C)[C@@H]3CC[C@@]4(C)C[C@]3(CC[C@@H]21)[C@H](CO)[C@H]4NC(=S)Nc1ccccc1	5.79 µM	5.16 µM	27.3 µM
CCOC(=O)[C@]1(C)CCC[C@@]2(C)[C@@H]3CC[C@@]4(C)C[C@]3(CC[C@@H]21)[C@H](CO)[C@H]4NC(=S)Nc1ccccc1C	4.78 µM	5.04 µM	24.7 µM
CCOC(=O)[C@]1(C)CCC[C@@]2(C)[C@@H]3CC[C@@]4(C)C[C@]3(CC[C@@H]21)C[C@H]4NC(=S)NNC(=O)c1ccccc1	15.1 µM	26.2 µM	56.8 µM
CCOC(=O)[C@]1(C)CCC[C@@]2(C)[C@@H]3CC[C@@]4(C)C[C@]3(CC[C@@H]21)[C@H](CO)[C@H]4NC(=S)Nc1ccc([N+](=O)[O-])cc1	1.45 µM	2.35 µM	3.54 µM

SMILES	IC50 [1]	IC50 [2]	IC50 [3]
CCOC(=O)[C@]1(C)CCC[C@@]2(C)[C@@H]3CC[C@@]4(C)C[C@]3(CC[C@@H]21)[C@H](CO)[C@H]4N	4.89 µM	5.83 µM	3.54 µM
CCOC(=O)[C@]1(C)CCC[C@@]2(C)[C@@H]3CC[C@@]4(C)C[C@]3(CC[C@@H]21)[C@H](CO)[C@H]4NC(=S)Nc1cccc([N+](=O)[O-])c1	1.88 µM	2.38 µM	5.26 µM
CCOC(=O)[C@]1(C)CCC[C@@]2(C)[C@@H]3CC[C@@]4(C)C[C@]3(CC[C@@H]21)[C@H](CO)[C@H]4NC(=S)Nc1ccccc1Br	20.9 µM	15.6 µM	14 µM
CCOC(=O)[C@]1(C)CCC[C@@]2(C)[C@@H]3CC[C@@]4(C)C[C@]3(CC[C@@H]21)[C@H](CO)[C@H]4NC(=S)Nc1cccc(F)c1	4.91 µM	4.98 µM	28.9 µM
CCOC(=O)[C@]1(C)CCC[C@@]2(C)[C@@H]3CC[C@@]4(C)C[C@]3(CC[C@@H]21)[C@H](CO)[C@H]4NC(=S)Nc1cccc(OC)c1	3.84 µM	7.21 µM	31.9 µM
CCOC(=O)[C@]1(C)CCC[C@@]2(C)[C@@H]3CC[C@@]4(C)C[C@]3(CC[C@@H]21)C[C@H]4N	5.08 µM	2.6 µM	2.2 µM
CCOC(=O)[C@]1(C)CCC[C@@]2(C)[C@@H]3CC[C@@]4(C)C[C@]3(CC[C@@H]21)[C@H](CO)[C@H]4NC(=S)Nc1ccc(Br)cc1	2.21 µM	2.98 µM	6.73 µM
CCOC(=O)[C@]1(C)CCC[C@@]2(C)[C@@H]3CC[C@@]4(C)C[C@]3(CC[C@@H]21)[C@H](CO)[C@H]4NC(=S)Nc1ccccc1Cl	7.23 µM	8.98 µM	40.7 µM
CCOC(=O)[C@]1(C)CCC[C@@]2(C)[C@@H]3CC[C@@]4(C)C[C@]3(CC[C@@H]21)[C@H](COC(C)=O)[C@H]4NC(C)=O	20.1 µM	20.5 µM	60.6 µM
CCOC(=O)[C@]1(C)CCC[C@@]2(C)[C@@H]3CC[C@@]4(C)C[C@]3(CC[C@@H]21)[C@H](CO)[C@H]4NC(=S)Nc1ccccc1F	4.85 µM	7.38 µM	35.7 µM
CCOC(=O)[C@]1(C)CCC[C@@]2(C)[C@@H]3CC[C@@]4(C)C[C@]3(CC[C@@H]21)[C@H](CO)[C@H]4NC(=S)Nc1c(C)cccc1C	4.54 µM	8.9 µM	21.1 µM
CCOC(=O)[C@]1(C)CCC[C@@]2(C)[C@@H]3CC[C@@]4(C)C[C@]3(CC[C@@H]21)[C@H](CO)[C@H]4NC(=S)Nc1ccccc1OC	5.4 µM	9.02 µM	28.3 µM
CCOC(=O)[C@]1(C)CCC[C@@]2(C)[C@@H]3CC[C@@]4(C)C[C@]3(CC[C@@H]21)[C@H](CO)[C@H]4NC(=S)Nc1ccc(Cl)cc1	4.41 µM	3.33 µM	5.76 µM
CCOC(=O)[C@]1(C)CCC[C@@]2(C)[C@@H]3CC[C@@]4(C)C[C@]3(CC[C@@H]21)[C@H](CO)[C@H]4NC(=S)Nc1ccc(Cl)cc1Cl	4.02 µM	4.78 µM	27.3 µM
CCOC(=O)[C@]1(C)CCC[C@@]2(C)[C@@H]3CC[C@@]4(C)C[C@]3(CC[C@@H]21)[C@H](CO)[C@H]4N=C=S	4.45 µM	7.7 µM	30.1 µM
CCOC(=O)[C@]1(C)CCC[C@@]2(C)[C@@H]3CC[C@@]4(C)C[C@]3(CC[C@@H]21)C[C@H]4NC(=S)N[C@@H](C)c1ccccc1	6.63 µM	18.2 µM	15.2 µM
C=C[C@]12CC[C@H]3[C@@](C)(CCC[C@@]3(C)C(=O)OCC)[C@@H]1CC[C@](C)(CN)C2	2.46 µM	3.02 µM	2.16 µM
C[C@@]12CC[C@@H]3[C@@](CC[C@H]4[C@@]3(C)CCC[C@@]4(C)C(=O)O)(CC1=O)C2 [ISOSTEVIOL]	> 100 µM	> 100 µM	> 100 µM
